Converted amounts (≈) assume the structure as drawn.
Tests used:
[1] = system: Staphylococcus aureus; test: Antibacterial activity determined as minimal inhibitory concentration (MIC) against Staphylococcus aureus ATCC 25923; format: functional
Outline: (§1)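 Agar dilution. Compounds were dissolved in 0.2% NaHCO3, or in DMSO if insoluble, and mixed into molten agar at 50 °C. After the agar set, bacterial suspension was streaked onto the surface. MIC was read after 48 h of incubation at 37 °C.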

[2] = Antibacterial activity determined as minimal inhibitory concentration (MIC) against […] OKI 60002; format: functional; outline: as §1
[3] = system: Salmonella typhi; test: Antibacterial activity determined as minimal inhibitory concentration (MIC) against Salmonella typhi OKI 10084; format: functional, Salmonella enterica subsp. enterica serovar Typhi; conditions: Salmonella enterica
Outline: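 Agar dilution against a laboratory strain. Compounds were dissolved in 0.2% NaHCO3, or in DMSO if insoluble, and mixed into molten agar at 50 °C. Bacterial suspension was streaked onto the solidified agar. Plates were incubated 48 h at 37 °C. MIC was taken as the lowest concentration inhibiting bacterial growth.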

[4] = system: Pseudomonas aeruginosa; test: Antibacterial activity determined as minimal inhibitory concentration (MIC) against Pseudomonas aeruginosa ATCC 27853; format: functional; outline: as §1
[5] = system: Enterococcus faecalis; test: Antibacterial activity determined as minimal inhibitory concentration (MIC) against Streptococcus faecalis OKI 80171; format: functional; outline: as §1
[6] = system: Staphylococcus epidermidis; test: Antibacterial activity determined as minimal inhibitory concentration (MIC) against Staphylococcus epidermidis ATCC 110001; format: functional; outline: as §1
[7] = system: Helicobacter pylori; test: Antibacterial activity determined as minimal inhibitory concentration (MIC) against Helicobacter pylori HIH 27604; format: functional; outline: as §1
[8] = system: Helicobacter pylori; test: Antibacterial activity determined as minimal inhibitory concentration (MIC) against Helicobacter pylori HIH 27606; format: functional; outline: as §1
[9] = system: Escherichia coli; test: Antibacterial activity determined as minimal inhibitory concentration (MIC) against Escherichia coli OKI 35034; format: functional; outline: as §1
[10] = system: Staphylococcus aureus; test: Antibacterial activity determined as minimal inhibitory concentration (MIC) against Methicillin resistant Staphylococcus aureus; format: functional
[11] = system: Staphylococcus aureus; test: Antibacterial activity determined as minimal inhibitory concentration (MIC90) against Methicillin sensitive Staphylococcus aureus; format: functional
Outline: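 Broth microdilution on clinical isolates. Compounds were serially diluted from 256 to 0.5 μg/mL. Log-phase bacteria were added (A540 = 0.15 × 10^7 cfu/mL) and incubated 18 h at 37 °C, then growth was inspected macroscopically. MIC was the lowest concentration inhibiting growth. MIC90 was calculated across multiple isolates from median MIC ±1 SD using the z statistic.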

[12] = system: Aggregatibacter actinomycetemcomitans; test: Antibacterial activity determined as minimal inhibitory concentration (MIC) against Actinobacillus actinomycetecommitans ATCC 29527; format: functional; outline: as §1
[13] = system: Staphylococcus aureus; test: Antibacterial activity determined as minimal inhibitory concentration (MIC) against Staphylococcus aureus ATCC 12598; format: functional; outline: as §1
[14] = system: Staphylococcus aureus; test: Antibacterial activity determined as minimal inhibitory concentration (MIC) against Staphylococcus aureus ATCC 12598; value ranges from 8-16; format: functional; outline: as §1
[15] = system: Aggregatibacter actinomycetemcomitans; test: Antibacterial activity determined as minimal inhibitory concentration (MIC) against Actinobacillus actinomycetecommitans ATCC 29527; value ranges from 1-2; format: functional; outline: as §1
[16] = system: Staphylococcus aureus; test: Antibacterial activity determined as minimal inhibitory concentration (MIC) against Staphylococcus aureus ATCC 25923; value ranges from 8-16; format: functional; outline: as §1

Compound	MIC [1]	MIC [2]	MIC [3]	MIC [4]	MIC [5]	MIC [6]	MIC [7]	MIC [8]	MIC [9]	MIC [10]	MIC90 [11]	MIC [12]	MIC [13]	MIC [14]	MIC [15]	MIC [16]
O=C(O)c1cn(C2CC2)c2cc(N3CCN(C(P(=O)(O)O)P(=O)(O)O)CC3)c(F)cc2c1=O	50 µg/mL (≈ 98.9 µM)	6.25 µg/mL (≈ 12.4 µM)	0.78 µg/mL (≈ 1.54 µM)	25 µg/mL (≈ 49.5 µM)	100 µg/mL (≈ 198 µM)	25 µg/mL (≈ 49.5 µM)	12.5 µg/mL (≈ 24.7 µM)	12.5 µg/mL (≈ 24.7 µM)	< 0.39 µg/mL							
CCOP(=O)(OCC)C(N1CCN(c2cc3c(cc2F)c(=O)c(C(=O)O)cn3C2CC2)CC1)P(=O)(OCC)OCC	12.5 µg/mL (≈ 20.2 µM)	25 µg/mL (≈ 40.5 µM)	0.78 µg/mL (≈ 1.26 µM)	> 100 µg/mL	50 µg/mL (≈ 81 µM)	6.25 µg/mL (≈ 10.1 µM)	25 µg/mL (≈ 40.5 µM)	25 µg/mL (≈ 40.5 µM)	0.78 µg/mL (≈ 1.26 µM)							
O=C(O)c1cn(C2CC2)c2cc(N3CCNCC3)c(F)cc2c1=O [CIPROFLOXACIN]	1.56 µg/mL (≈ 4.71 µM)	< 0.39 µg/mL	< 0.39 µg/mL	3.12 µg/mL (≈ 9.42 µM)	3.12 µg/mL (≈ 9.42 µM)	0.78 µg/mL (≈ 2.35 µM)	0.78 µg/mL (≈ 2.35 µM)	< 0.39 µg/mL	< 0.39 µg/mL	> 8 µg/mL	1.65 µg/mL (≈ 4.98 µM)	0.25 µg/mL (≈ 0.754 µM)	2 µg/mL (≈ 6.04 µM)			
CCOP(=O)(OCC)C(CN1CCN(c2cc3c(cc2F)c(=O)c(C(=O)O)cn3C2CC2)CC1)P(=O)(OCC)OCC	3.12 µg/mL (≈ 4.94 µM)	< 0.39 µg/mL	< 0.39 µg/mL	3.12 µg/mL (≈ 4.94 µM)	3.12 µg/mL (≈ 4.94 µM)	0.78 µg/mL (≈ 1.24 µM)	0.78 µg/mL (≈ 1.24 µM)	< 0.39 µg/mL	< 0.39 µg/mL	> 8 µg/mL	3.91 µg/mL (≈ 6.19 µM)	< 0.25 µg/mL	1 µg/mL (≈ 1.58 µM)			
O=C(O)c1cn(C2CC2)c2cc(N3CCN(CC(P(=O)(O)O)P(=O)(O)O)CC3)c(F)cc2c1=O		< 0.39 µg/mL	0.78 µg/mL (≈ 1.5 µM)	25 µg/mL (≈ 48.1 µM)	50 µg/mL (≈ 96.3 µM)	25 µg/mL (≈ 48.1 µM)	3.12 µg/mL (≈ 6.01 µM)	0.78 µg/mL (≈ 1.5 µM)	0.78 µg/mL (≈ 1.5 µM)	> 8 µg/mL	51.3 µg/mL (≈ 98.8 µM)			16 µg/mL (≈ 30.8 µM)	2 µg/mL (≈ 3.85 µM)	16 µg/mL (≈ 30.8 µM)

— ChEMBL document CHEMBL1135427, “Osteoadsorptive bisphosphonate derivatives of fluoroquinolone antibacterials” (2002)
